Reference: ChEMBL document CHEMBL1136166, “The imidazo[2,1-a]isoindole system. A new skeletal basis for antiplasmodial compounds” (Bioorg Med Chem Lett, 2003)
≈ marks a conversion by molar mass, not a printed value. Where “and” joins values, the source holds several entries; their conditions need not be identical. Equal entries are not always repeated.

How the values were obtained:
Plasmodium falciparum [1] = assay: In vitro inhibitory concentration against Plasmodium falciparum F32; type: functional, organism-based
Procedure, shortened: (§1)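 P. falciparum F32-Tanzania (chloroquine-sensitive) cultured per Trager-Jensen in glucose-enriched RPMI 1640 with 10% human serum, 37 °C, candle jar. Human O+ red cells at 5% haematocrit, 1% parasitaemia. After 24 h, medium replaced with drug-containing medium (final DMSO ≤0.1%) and incubated a further 48 h. Parasitaemia counted on blood smears; IC50 read graphically from % inhibition vs concentration. Triplicate. Index = IC50 chloroquine/IC50 compound ×100.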

Plasmodium falciparum [2] = assay: Antiplasmodial potency relative to chloroquine; type: functional; procedure, shortened: as §1
Ferriprotoporphyrin IX [3] = assay: Inhibitory concentration against ferriprotoporphyrin in biomineralisation assay (FBIT); Not active; type: functional, Plasmodium falciparum
Procedure, shortened: (§2)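 Heme biomineralization (FBIT): haemin chloride (0.5 mg/mL stock in DMSO), 0.5 M sodium acetate pH 4.4 and compound solution (10 mg/mL stock) were added in that order, final pH 5–5.2, and incubated at 37 °C for 18–24 h. After centrifugation, the pellet was washed with DMSO and the β-haematin dissolved in 0.1 M NaOH; absorbance read at 405 nm. % inhibition calculated against the solvent control.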

Ferriprotoporphyrin IX [4] = assay: In vitro inhibitory concentration against ferriprotoporphyrin in biomineralisation assay (FBIT); Not active; type: functional, Plasmodium falciparum; procedure, shortened: as §2
Ferriprotoporphyrin IX [5] = assay: Inhibitory concentration against ferriprotoporphyrin in biomineralisation assay (FBIT); type: functional, Plasmodium falciparum; procedure, shortened: as §2
Ferriprotoporphyrin IX [6] = assay: In vitro inhibitory concentration against ferriprotoporphyrin in biomineralisation assay (FBIT); type: functional, Plasmodium falciparum; procedure, shortened: as §2
Ferriprotoporphyrin IX [7] = assay: Antiplasmodial potency relative to chloroquine in ferriprotoporphyrin biomineralisation assay; type: functional; details: Plasmodium falciparum
Ferriprotoporphyrin IX [8] = assay: Inhibitory concentration against ferriprotoporphyrin in biomineralisation (FBIT); type: functional, Plasmodium falciparum; procedure, shortened: as §2

IC50 (Plasmodium falciparum [1]) | Structure (SMILES) | Index (Plasmodium falciparum [2]) | also measured
5 µg/mL and 20 µM | Cn1nc(Cc2ccccc2)c2ccccc2c1=O | 0.2% | –
30 µg/mL and 82 µM | COc1cc(C(=O)C(=O)c2ccccc2C(=O)N2CCCCC2)cc(OC)c1OC | <0.1% | –
16 µg/mL and 53 µM | COc1ccc(CCc2cc(O)cc(OC)c2C(=O)O)cc1 [ISONOTHOLAENIC ACID] | <0.1% | –
95 µg/mL and > 100 µM | COc1ccc(Cc2nnc(O)c3ccccc23)cc1OC | <0.1% | –
> 100 µg/mL and > 100 µM | O=C(Cc1ccc2c(c1)OCO2)c1ccccc1C(=O)N1CCCCC1 | <0.1% | –
1 µg/mL and 3.6 µM | OC1(Cc2ccccc2)c2ccccc2C2=NCCCN21 (stereo unspecified) | 1.1% | IC50 (Ferriprotoporphyrin IX [3]): Not Active; IC50 (Ferriprotoporphyrin IX [4]): Not Active
> 100 µg/mL and > 100 µM | COc1cc(Cc2nnc(O)c3ccccc23)cc(OC)c1OC | <0.01% | –
26 µg/mL and 84 µM | COc1ccc(Cc2nn(C)c(=O)c3ccccc23)cc1OC | <0.1% | –
100 µg/mL and > 100 µM | COc1cc(CC(=O)c2ccccc2C(=O)N2CCCCC2)cc(OC)c1OC | <0.1% | –
17 µg/mL and 48 µM | COc1ccc(C(=O)C(=O)c2ccccc2C(=O)N2CCCCC2)cc1 | <0.1% | –
12 µg/mL and 35 µM | O=C(Cc1ccc(Cl)cc1)c1ccccc1C(=O)N1CCCCC1 | 0.11% | –
12 µg/mL and 33.8 µM | O=C(C(=O)c1ccccc1C(=O)N1CCCCC1)c1ccc(Cl)cc1 | 0.12% | –
3.8 µg/mL and 11 µM | Cn1nc(Cc2ccc3c(c2)OCO3)c2ccccc2c1=O | 0.4% | –
32 µg/mL and 84 µM | COc1ccc(C(=O)C(=O)c2ccccc2C(=O)N2CCCCC2)cc1OC | <0.1% | –
32 µg/mL and 104 µM | COc1ccc(CC2(O)c3ccccc3C3=NCCCN32)cc1OC (stereo unspecified) | <0.1% | –
32 µg/mL and > 100 µM | COc1cc(Cc2nn(C)c(=O)c3ccccc23)cc(OC)c1OC | <0.1% | –
0.017 µg/mL and 40 nM | COc1ccc(CC2(O)c3ccccc3C3=NCCN32)cc1 (stereo unspecified) | 100% | IC50 (Ferriprotoporphyrin IX [3]): Not Active; IC50 (Ferriprotoporphyrin IX [4]): Not Active
36 µg/mL and 98 µM | COc1ccc(CC(=O)c2ccccc2C(=O)N2CCCCC2)cc1OC | <0.1% | –
8.5 µg/mL and 20.7 µM | O=C(C(=O)c1ccccc1C(=O)N1CCCCC1)c1ccc2c(c1)OCO2 | 0.2% | –

IC50 (Plasmodium falciparum [1]) | Structure (SMILES) | Index (Plasmodium falciparum [2]) | also measured
0.067 µg/mL and 190 nM | OC1(Cc2ccc3c(c2)OCO3)c2ccccc2C2=NCCN21 (stereo unspecified) | 21% | –
5.2 µg/mL and 16.1 µM | COc1cc(CC2(O)c3ccccc3C3=NCCCN32)cc(OC)c1OC (stereo unspecified) | 0.2% | –
> 100 µg/mL and > 100 µM | COc1ccc(CC(=O)c2ccccc2C(=O)N2CCCCC2)cc1 | <0.1% | –
4.9 µg/mL and 9.3 µM | COc1ccc(CC2(O)c3ccccc3C3=NCCN32)cc1OC (stereo unspecified) | 0.4% | –
0.036 µg/mL and 110 nM | OC1(Cc2ccc(Cl)cc2)c2ccccc2C2=NCCN21 (stereo unspecified) | 36% | IC50 (Ferriprotoporphyrin IX [3]): Not Active; IC50 (Ferriprotoporphyrin IX [4]): Not Active
> 100 µg/mL and > 100 µM | Oc1nnc(Cc2ccc3c(c2)OCO3)c2ccccc12 | <0.01% | –
> 100 µg/mL and > 100 µM | O=c1[nH]nc(Cc2ccccc2)c2ccccc12 | <0.1% | –
– | CCN(CC)CCCC(C)Nc1ccnc2cc(Cl)ccc12 (stereo unspecified) [CHLOROQUINE] | – | IC50 (Ferriprotoporphyrin IX [5]): 8.5 µg/mL (≈ 26.6 µM); IC50 (Ferriprotoporphyrin IX [6]): 28 µM
1 µg/mL and 3.6 µM | COc1ccc(Cc2nn(C)c(=O)c3ccccc23)cc1 | 1.1% | IC50 (Ferriprotoporphyrin IX [3]): Not Active; IC50 (Ferriprotoporphyrin IX [4]): Not Active
3.6 µg/mL and 11.5 µM | OC1(Cc2ccc(Cl)cc2)c2ccccc2C2=NCCCN21 (stereo unspecified) | 0.3% | –
2.3 µg/mL and 7.5 µM | COc1ccc(CC2(O)c3ccccc3C3=NCCCN32)cc1 (stereo unspecified) | 0.5% | –
15 µg/mL and 52.8 µM | Cn1nc(Cc2ccc(Cl)cc2)c2ccccc2c1=O | <0.1% | –
6 µg/mL and 22 µM | Oc1nnc(Cc2ccc(Cl)cc2)c2ccccc12 | 0.18% | –
0.022 µg/mL and 70 nM | COc1cc(CC2(O)c3ccccc3C3=NCCN32)cc(OC)c1OC (stereo unspecified) | 57% | IC50 (Ferriprotoporphyrin IX [5]): 590 µg/mL (≈ 1660 µM); IC50 (Ferriprotoporphyrin IX [6]): 1740 µM; Index (Ferriprotoporphyrin IX [7]): 1.6%
– | C=C[C@H]1CN2CC[C@H]1C[C@H]2[C@H](O)c1ccnc2ccc(OC)cc12 [QUININE] | – | IC50 (Ferriprotoporphyrin IX [8]): 80 µg/mL (≈ 247 µM); IC50 (Ferriprotoporphyrin IX [6]): 250 µM; Index (Ferriprotoporphyrin IX [7]): 11%
6 µg/mL and 16.3 µM | COc1ccc(CCc2cc(O)cc(OC)c2C(=O)N2CCCCC2)cc1 | 0.25% | –
2.5 µg/mL and 9.5 µM | OC1(Cc2ccccc2)c2ccccc2C2=NCCN21 (stereo unspecified) | 0.4% | –
38 µg/mL and 104 µM | OC1(Cc2ccc3c(c2)OCO3)c2ccccc2C2=NCCCN21 (stereo unspecified) | <0.1% | –
1 µg/mL and 3.8 µM | COc1ccc(Cc2nnc(O)c3ccccc23)cc1 | 1.1% | IC50 (Ferriprotoporphyrin IX [5]): 1530 µg/mL (≈ 5750 µM); IC50 (Ferriprotoporphyrin IX [6]): 5750 µM; Index (Ferriprotoporphyrin IX [7]): 0.5%
